This is an account of results in ChEMBL document CHEMBL1142233, “Treatment of diabetes and atherosclerosis by inhibiting fatty-acid-binding protein aP2” (2007).

The subject of assay [1] is Mus musculus. In words: Effect on body weight in 5-week old apoE-/- C57BL/6J mouse fed on western diet and 15 mg/kg/day, po drug simultaneously in 5-11 week early intervention study. The class given is functional.
The subject of assay [2] is Mus musculus. Put plainly: Effect on insulin level in 5-week old apoE-/- C57BL/6J mouse fed on western diet and administered with 15 mg/kg/day, po drug at 12 week in 12-18 week late intervention study. It counts as functional. The essentials: (§1)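 Male Apoe−/− mice on western diet (21% fat, 0.21% cholesterol) from 4–5 weeks of age. Oral gavage for 6 weeks from age 5 or 12 weeks; vehicle 10% 1-methyl-2-pyrrolidone, 5% cremophor EL with ethanol in water. Blood taken after 6 h fast before and after treatment. Glucose by meter; insulin by ELISA; lipids and glycerol colorimetric.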

The test system of assay [3] is Mus musculus. Put plainly: Decrease in blood glucose level in fasted ob/ob mouse at 40 mg/kg/day, po after 6 weeks. The class given is functional, organism-based. The essentials: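 Male ob/ob mice given oral gavage daily for 6 weeks from 8 weeks old, n = 6 per group. Blood taken after 6 h fast before and after treatment; fed glucose taken at week 2. Glucose by meter on 3 μl whole blood, insulin by ultrasensitive ELISA, cholesterol, FFA and glycerol by colorimetric microplate assays.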

The test system of assay [4] is Mus musculus. Put plainly: Reduction of total liver triglyceride level in ob/ob mouse at 40 mg/kg/day, po. It counts as functional, organism-based. A digest of the protocol:
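Male ob/ob mice were gavaged with 40 mg kg⁻¹ d⁻¹ or vehicle for 6 weeks from 8 weeks of age, n = 6 per group. Total liver lipids were extracted by the Bligh–Dyer method and triglyceride content was determined.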

For assay [5], the system named is Mus musculus. Put plainly: Inhibition of JNK1 activity in ob/ob mouse liver at 40 mg/kg/day, po relative to control. It counts as functional, organism-based. A digest of the protocol: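 Liver lysates (500–1,000 μg protein) from ob/ob mice gavaged at 40 mg kg⁻¹ d⁻¹ were immunoprecipitated with JNK1 antibody. The beads were incubated with 10 μCi ³²P-γATP, 10 μM ATP and 5 μg c-jun fusion protein in Hepes pH 7.4/MgCl₂ buffer at 30 °C for 20 min. The reaction was stopped with Laemmli buffer and quantified.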

In assay [6] the test system is Mus musculus. In words: Increase in whole body glucose disposal and glucose infusion rate in ob/ob mouse at 40 mg/kg/day, po after 4 weeks by hyperinsulinemic-euglycaemic clamp studies. It counts as functional, organism-based. A digest of the protocol:
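Clamps were run in ob/ob mice after 4 weeks of oral gavage at 40 mg kg⁻¹ d⁻¹ (vehicle n = 7, treated n = 9), with jugular catheters placed 4 days earlier. Insulin was infused at 12.5 mU kg⁻¹ min⁻¹, 25% glucose at variable rates held basal glycaemia, and ³H-glucose ran at 0.1 μCi min⁻¹. Clamp hepatic glucose production = whole-body uptake minus glucose infusion rate.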

Assay [7] in a line: Reduction of TNF expression mouse aP2-/-R macrophage cells (re-expression of aP2) relative to control. It counts as functional, cell-based. The essentials:
(§2)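 Mouse aP2⁺/⁺ and aP2-reconstituted aP2⁻/⁻ macrophage lines were grown in RPMI with FBS or 5% LPDS, with inhibitor in DMSO or vehicle. Mcp-1, Il1β, Il6 and Tnf mRNA were measured by SYBR Green qRT-PCR (annealing at 58 °C, 50 cycles), normalized to 18s rRNA and then to untreated cells. Mean ± s.e.m.; at least triplicate.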

Assay [8] in a line: Decrease in MCP1 production in mouse aP2-/-R macrophage cells (re-expression of aP2) after 24 hrs. It counts as functional, cell-based. The essentials: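 Immortalized mouse macrophage lines (aP2−/−R re-expressing aP2) kept 24 h in RPMI plus 5% LPDS with inhibitor 0–25 μM in DMSO. MCP-1 in supernatant measured by ELISA and expressed relative to inhibitor-free cells of each line. At least triplicate.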

The nature of assay [9]: Reduction of TNF expression in mouse aP2+/+ macrophage cells relative to control. It counts as functional, cell-based. A digest of the protocol:
as §2

In assay [10] the test system is Mus musculus. Put plainly: Inhibition of aP2 in 5-week old apoE -/- C57BL/6J mouse fed on western diet and 15 mg/kg/day, po drug simultaneously in early intervention study assessed as reduction of atherosclerotic lesion in en face aorta relative to control. It counts as functional. Details: scale not given: the % may be the effect or the level left. The essentials: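 Male Apoe⁻/⁻ C57BL/6J mice were fed a western diet (21% fat, 0.21% cholesterol) from 4–5 weeks of age. They were gavaged for 6 weeks with 15 mg kg⁻¹ d⁻¹ in vehicle (10% 1-methyl-2-pyrrolidone, 5% cremophor EL with ethanol, in water), starting at 5 weeks (early) or 12 weeks (late). Perfusion-fixed, pinned-out aortas were stained with Sudan IV and lesion area was quantified.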

The subject of assay [11] is Mus musculus. In words: Effect on cholesterol level in 5-week old apoE -/- C57BL/6J mouse fed on western diet and 15 mg/kg/day, po drug simultaneously in 5-11 week early intervention study. It counts as functional. The essentials: as §1
Assay [12] in a line: Reduction in total cholesterol ester content in mouse aP2-/-R macrophage cells (re-expression of aP2) at 25 uM relative to control. It counts as functional, cell-based.
The test system of assay [13] is Mus musculus. Put plainly: Increase in insulin-stimulated IRbeta tyrosine 1162/1163 phosphorylation in ob/ob mouse liver at 40 mg/kg/day, po relative to control. The class given is functional, organism-based. A digest of the protocol:
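Male ob/ob mice got 40 mg kg⁻¹ d⁻¹ by oral gavage or vehicle. After a 6 h fast under tribromoethanol anaesthesia, portal-vein insulin (2 IU kg⁻¹) or PBS was given. Liver was removed 3 min later, lysed and western-blotted for IRβ pTyr1162/1163 and AKT pSer473 against total IRβ and AKT, then quantified.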

In assay [14] the test system is THP-1. Put plainly: Reduction of Mcp1 expression in human THP1 cells expressing aP2 relative to control. It counts as functional, cell-based.
The subject of assay [15] is Mus musculus. Put plainly: Decrease in Mcp1 expression in ob/ob mouse adipose tissue at 40 mg/kg/day, po. The class given is functional, organism-based.
Assay [16] has as its system Mus musculus. In words: Effect on free fatty acid level in 5-week old apoE-/- C57BL/6J mouse fed on western diet and 15 mg/kg/day, po drug simultaneously in 5-11 week early intervention study. It counts as functional. A digest of the protocol:
as §1

Assay [17] relates to Mus musculus. In words: Effect on adiponectin level in 5-week old apoE-/- C57BL/6J mouse fed on western diet and 15 mg/kg/day, po drug simultaneously in 5-11 week early intervention study. It counts as functional. The essentials: as §1
In assay [18] the test system is Mus musculus. In words: Increase in insulin sensitivity in ob/ob mouse at 40 mg/kg/day, po after 5 weeks by insulin tolerance test. It counts as functional, organism-based. A digest of the protocol:
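Male ob/ob mice, from 8 weeks of age, got 40 mg kg⁻¹ d⁻¹ of the inhibitor or vehicle by oral gavage for 6 weeks. After 5 weeks of treatment and a 6 h fast, insulin was given intraperitoneally (2 IU kg⁻¹). Blood glucose was read with a glucose meter on 3 μl whole blood. Vehicle and treated groups had n = 6 each.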

Assay [19] has as its system Mus musculus. In words: Increase in glucose uptake in epididymal fat in ob/ob mouse at 40 mg/kg/day, po after 4 weeks by hyperinsulinemic-euglycaemic clamp studies relative to control. It counts as functional, organism-based. A digest of the protocol:
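Ob/ob mice after 4 weeks of treatment, jugular catheterized 4 days earlier. Clamp with insulin at 12.5 mU kg⁻¹ min⁻¹, variable 25% glucose to hold basal glucose, and ³H-glucose at 0.1 μCi min⁻¹ with 2-¹⁴C-DG. Tissue uptake computed from the fitted plasma 2-¹⁴C-DG curve and tissue 2-¹⁴C-DG-6-phosphate content. n = 7 and 9.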

Assay [20] has as its system Mus musculus. In words: Decrease in Fasn expression in liver of ob/ob mouse at 40 mg/kg/day, po. The class given is functional, organism-based. The essentials: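 Liver from male ob/ob mice gavaged daily for 6 weeks from 8 weeks of age, n = 6 per group. mRNA measured by SYBR Green real-time PCR: 95 °C 4 min, then 50 cycles of 95 °C 15 s, 58 °C 30 s, 72 °C 30 s. Normalized to 18s rRNA.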

Calls of active or inactive are those of the source. The calls are words filed in the database; no cut-off is given here.

On to `CCc1c(-c2ccccc2)c(-c2ccccc2)nn1-c1ccccc1-c1cccc(OCC(=O)O)c1`, for which the Activity in assay [1] was found to be 30.3 g; in assay [2], 2.19 ng/mL; in assay [10], 52.6%; in [11], 1465.3 mg/dL; in assay [16], 2 mM; in assay [17], 8.59 µg/mL. For the same compound, the outcome in assay [3], in [4], in assay [5], in assay [6], in assay [7] and in [8] was Active. The result in assay [9], in assay [12], in assay [13], in [14], in assay [15] and in assay [18] was Active. For the same compound, the result in assay [19] and in [20] was Active.
